From PMC7408314 (Inorganic chemistry, 2020)

Key:
[1] = [L] = 10 μM, [M] = 1 μM, pH = 7.4; cited from earlier work
[2] = biological target: PSMA on PC3-PIP (PSMA+) cells (Homo sapiens, UniProt Q04609); assay: Receptor saturation binding assay on prostate cancer cells; details: 2 h incubation
[3] = cited from earlier work
[4] = cited from earlier work; remark: listed apart in the source
[5] = cited from earlier work; remark: listed apart in the source
[6] = protonated tertiary amine in the pyridyl backbone; cited from earlier work
[7] = In vitro mouse serum challenge; assay type: in vitro ADME; details: 37 °C, at least six half-lives of scandium-44 (24 h)
Procedure, shortened: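 Scandium-44-labelled complex (free chelator or its PSMA-617 conjugate, labelled at ambient temperature in 0.5 M NH₄OAc) mixed with an equal volume of mouse serum and held at 37 °C. Aliquots taken at 0.5, 4, 8 and 24 h, run on iTLC-SA in 0.4 M sodium citrate pH 4.5 beside free ⁴⁴Sc-in-serum control. Intact fraction calculated from baseline versus solvent-front peak areas.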

[8] = test system: PC3-PIP (PSMA+) and PC3-Flu (PSMA−) tumor-bearing nude mice; details: 7.4 vs 74 GBq/μmol
[9] = in vivo; details: male, nude, mouse, tumor (PSMA+, PC3-PIP), intravenous, total radioactivity, tumor retention

Sequence of PSMA on PC3-PIP (PSMA+) cells (Q04609 whole entry): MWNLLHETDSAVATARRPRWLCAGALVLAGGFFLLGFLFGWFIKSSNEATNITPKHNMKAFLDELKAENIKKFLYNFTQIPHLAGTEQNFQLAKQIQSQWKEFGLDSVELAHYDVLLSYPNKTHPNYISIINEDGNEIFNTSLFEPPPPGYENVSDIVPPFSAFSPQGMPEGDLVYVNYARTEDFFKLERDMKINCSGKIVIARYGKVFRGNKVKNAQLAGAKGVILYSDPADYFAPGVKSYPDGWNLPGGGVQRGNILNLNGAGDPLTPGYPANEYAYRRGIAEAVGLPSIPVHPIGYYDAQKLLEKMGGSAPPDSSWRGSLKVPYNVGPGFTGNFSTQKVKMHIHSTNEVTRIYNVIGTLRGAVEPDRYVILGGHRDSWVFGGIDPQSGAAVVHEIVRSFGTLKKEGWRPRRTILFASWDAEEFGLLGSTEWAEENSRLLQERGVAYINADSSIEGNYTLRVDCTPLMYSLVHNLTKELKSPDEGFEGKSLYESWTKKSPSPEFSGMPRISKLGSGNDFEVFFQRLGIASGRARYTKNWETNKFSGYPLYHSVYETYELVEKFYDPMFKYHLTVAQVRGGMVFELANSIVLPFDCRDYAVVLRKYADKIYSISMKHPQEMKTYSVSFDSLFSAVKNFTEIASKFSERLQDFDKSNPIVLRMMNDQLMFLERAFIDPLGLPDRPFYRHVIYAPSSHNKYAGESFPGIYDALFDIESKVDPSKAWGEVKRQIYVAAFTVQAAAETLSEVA

## CC1(N(CC(=O)O)CC(=O)O)CN(CC(=O)O)CCN(CC(=O)O)C1 [AAZTA, 6-[bis(hydroxycarbonyl-methyl)amino]-1,4-bis-(hydroxycarbonylmethyl)-6-methylperhydro-1,4-diaze-pine]
[1]
  pSc (pM), −log [M]free: 24.7

## O=C(O)CN1CCN(CC(=O)O)CCN(CC(=O)O)CCN(CC(=O)O)CC1 [DOTA, 1,4,7,10-tetraazacyclododecane-1,4,7,10-tetraacetic acid]
[1]
  pSc (pM), −log [M]free: 23.9

## O=C(O)CC[C@H](NC(=O)N[C@@H](CCCCNC(=O)[C@H](Cc1ccc2ccccc2c1)NC(=O)[C@H]1CC[C@H](CNC(=O)CCCCCCOc2cc(CN(CC(=O)O)Cc3cccc(C(=O)O)n3)nc(CN(CC(=O)O)Cc3cccc(C(=O)O)n3)c2)CC1)C(=O)O)C(=O)O [H4pypa-C7-PSMA617]
[2]
  Bmax: 7.84 ± 0.37 fmol/mg

## O=C(O)CN(Cc1cccc(CN(CC(=O)O)Cc2cccc(C(=O)O)n2)n1)Cc1cccc(C(=O)O)n1 [H4pypa]
[3]
  complex stability pM with La^3+: 19.9
[4]
  complex stability pM with In^3+: 30.5
[5]
  complex stability pM with Lu^3+: 22.6
[6]
  highest pKa: 7.78

## O=C(O)CC[C@H](NC(=O)N[C@@H](CCCCNC(=O)[C@H](Cc1ccc2ccccc2c1)NC(=O)[C@H]1CC[C@H](CNC(=O)CCCCCCOc2cc(CN(CC(=O)O)Cc3cccc(C(=O)O)n3)nc(CN(CC(=O)O)Cc3cccc(C(=O)O)n3)c2)CC1)C(=O)O)C(=O)O [[^44Sc][Sc(pypa-C7-PSMA617)], metal not drawn]
[7]
  transchelation in mouse serum: < 1%
[8]
  effect of lower apparent molar activity on kidney accumulation: brought down the kidney accumulation by more than half
[9]; after about four half-lives of scandium-44, 7.4 GBq/μmol
  tissue uptake: 14.9 ± 1.7 %ID/g
[9]; after about four half-lives of scandium-44, 74 GBq/μmol
  tissue uptake: 20 ± 0.6 %ID/g
